# In the RNAGym collection of RNA variant scans (doi:10.1126/science.aae0568):
# This sample holds only a part of the variants without activity.
# B1: tRNA (parent)
# chain: GUUCCGUUGGCGUAAUGGUAACGCGUCUCCCUCCUAAGGAGAAGACUGCGGGUUCGAGUCCCGUACGGAACG
# Variants of: B1
# Assay: yeast fitness relative to wild type (ratio to wild type); higher = fitter; tRNA-Arg(CCU), competitive growth, 37 C, YPD
# How it was run: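 The tRNA-Arg(CCU) gene variants were made by chemical synthesis with a 3% per-site mutation rate at 69 sites and inserted at the native genomic locus of Saccharomyces cerevisiae. After pooling, the strains were competed in YPD at 37°C for 24 hours in six parallel replicates. Gene amplicons from the start population and each end population were read by 100-nucleotide paired-end sequencing, and Darwinian fitness relative to wild type was taken from genotype frequency changes. Genotypes needed ≥ 100 starting reads, and estimates < 0.5 were set to 0.5.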
row,Variant,yeast fitness
1,U47C U59A,0.961
2,U47C U59A A65C A70C,≤ 0.5
3,U47C U59A G63C,0.58
4,U47G A57G,0.7
5,U47G A57U,≤ 0.5
6,U47G A70C,0.685
7,U47G C49A,0.68
8,U47G C49U,0.682
9,U47G C60G,0.675
10,U47G C60G C62A A65G,≤ 0.5
11,U47G C60U,0.548
12,U47G C62G A69C,0.508
13,U47G C62G A69U,0.545
14,U47G C66G,0.517
15,U47G C66U,0.691
16,U47G G50C,≤ 0.5
17,U47G G51A,0.588
18,U47G G56A,0.646
19,U47G G63A,0.561
20,U47G G68U,0.568
21,U47G U59A C66A A70C,≤ 0.5
22,G48A,0.982
23,G48A A57G,0.972
24,G48A A57U A65U C66A,≤ 0.5

row,Variant,yeast fitness
1,G48A A65C,0.901
2,G48A A69C,0.96
3,G48A A70G,1.12
4,G48A C49U,0.97
5,G48A C55A C60G,0.513
6,G48A C55A G58C,0.516
7,G48A C55G C62U,≤ 0.5
8,G48A C55U A65C,0.627
9,G48A C55U A69U,0.522
10,G48A C55U C60G,0.727
11,G48A C60A,0.695
12,G48A C60G A70C,≤ 0.5
13,G48A C60G G63C,≤ 0.5
14,G48A C60U,0.847
15,G48A C60U A65U,0.726
16,G48A C61A,0.682
17,G48A C61A A65C,≤ 0.5
18,G48A C61A G68U,0.561
19,G48A C61G A65C,≤ 0.5
20,G48A C61G A70C,0.531
21,G48A C61U,1.04
22,G48A C61U A70C,0.989
23,G48A C62A,0.978
24,G48A C62G A69U,1.03

row,Variant,yeast fitness
1,G48A C66A,0.929
2,G48A C66A G67A,≤ 0.5
3,G48A C66G A70G,0.632
4,G48A C66U A69C,0.719
5,G48A G50A A70U,0.812
6,G48A G50C,1.07
7,G48A G50U U54G A70U,≤ 0.5
8,G48A G51A U59C,0.956
9,G48A G51C,0.655
10,G48A G51C C60A U64C,0.853
11,G48A G51C G67C,≤ 0.5
12,G48A G52A G67A,0.648
13,G48A G52A G67C,0.536
14,G48A G52C A57C,0.622
15,G48A G52C U54C C66U,≤ 0.5
16,G48A G56A,1.02
17,G48A G56C C62U,0.65
18,G48A G58C,0.979
19,G48A G58C C66U,0.714
20,G48A G63A A65C,≤ 0.5
21,G48A G63C,0.89
22,G48A G67U,0.9
23,G48A G68U A70C,0.809
24,G48A U53C C60A,≤ 0.5

row,Variant,yeast fitness
1,G48A U54C,0.929
2,G48A U59C,0.934
3,G48A U64C,0.816
4,G48C,0.977
5,G48C A57C,0.594
6,G48C A57G A69U,0.562
7,G48C A65G,1.01
8,G48C A65U,0.75
9,G48C A69C,1.05
10,G48C C49A U53A G56A G58C,0.611
11,G48C C49G,0.621
12,G48C C49U A65U A69U,≤ 0.5
13,G48C C49U A70U,0.724
14,G48C C49U C60A A65U,≤ 0.5
15,G48C C49U C62U,0.637
16,G48C C49U U54G C66A,0.624
17,G48C C55A,0.703
18,G48C C55G,0.78
19,G48C C55U,0.668
20,G48C C60G,0.719
21,G48C C61A A65U,0.687
22,G48C C61G,0.629
23,G48C C62U A69C,0.701
24,G48C C66U,0.932

row,Variant,yeast fitness
1,G48C G50C,0.68
2,G48C G51A,0.849
3,G48C G51C A57U G68C,≤ 0.5
4,G48C G51C U53A C66A,≤ 0.5
5,G48C G51C U59A,≤ 0.5
6,G48C G52C A57C G58A A70G,≤ 0.5
7,G48C G52C C62G,≤ 0.5
8,G48C G52C G63C,≤ 0.5
9,G48C G56C,0.7
10,G48C G63A,0.877
11,G48C G67U A69C,0.507
12,G48C G68A,0.846
13,G48C U53A C61U,0.517
14,G48C U54A,0.679
15,G48C U54C,0.973
16,G48C U59A,0.785
17,G48C U59A C66U,0.679
18,G48C U64A,0.946
19,G48C U64C,1.08
20,G48C U64C G67C,≤ 0.5
21,G48U,1.03
22,C49A,0.759
23,C49A A57C,0.573
24,C49A A57G,0.835

row,Variant,yeast fitness
1,C49A A57U A70C,0.518
2,C49A A65G,0.625
3,C49A A65U,0.962
4,C49A A70U,0.714
5,C49A C60A A70C,≤ 0.5
6,C49A C60G A70U,≤ 0.5
7,C49A C61U A65G,0.568
8,C49A C62G,0.576
9,C49A C62U A65G,≤ 0.5
10,C49A C66U,0.641
11,C49A G50A,0.672
12,C49A G50A C62U,0.637
13,C49A G50U,0.694
14,C49A G50U C62U,≤ 0.5
15,C49A G51C,0.589
16,C49A G56A,0.831
17,C49A G56C G67A,≤ 0.5
18,C49A G63U U64C,≤ 0.5
19,C49A G67A,0.579
20,C49A G68A,0.64
21,C49A G68C,0.578
22,C49A G68U,0.723
23,C49A U53A U59C C61A,≤ 0.5
24,C49A U54A,0.538

row,Variant,yeast fitness
1,C49A U54C,0.674
2,C49A U54G,0.584
3,C49A U64C,0.86
4,C49G,0.99
5,C49G A57C,0.656
6,C49G A57G,0.719
7,C49G A57G C61U,0.584
8,C49G A57U,0.792
9,C49G A57U C61G,0.516
10,C49G A57U G63A G67A,≤ 0.5
11,C49G A65G,0.957
12,C49G A65U,0.748
13,C49G C55U,0.692
14,C49G C60A,0.696
15,C49G C60G,0.64
16,C49G C60U A65C,≤ 0.5
17,C49G C60U A69G,≤ 0.5
18,C49G C61A,0.808
19,C49G C61U,0.719
20,C49G C62U,0.79
21,C49G C66A G67U,≤ 0.5
22,C49G C66G,0.647
23,C49G C66G G67C,0.569
